Measurements taken from ChEMBL document CHEMBL4266034, “LC-MS-Guided Isolation of Insulin-Secretion-Promoting Monoterpenoid Carbazole Alkaloids from Murraya microphylla” (J Nat Prod, 2018).

How the values were obtained:
[1] = Cytotoxicity against syrian hamster HIT-T15 cells assessed as decrease in cell viability at 40 uM by MTT assay; assay type: cell-based, Mesocricetus auratus
[2] = Induction of insulin secretion in syrian hamster HIT-T15 cells at 40 uM after 1 hr by HTRF assay relative to control; assay type: functional, Mesocricetus auratus
Procedure, shortened: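 HIT-T15 hamster pancreatic islet cells were exposed to test compounds at 40 μM, with gliclazide at 100 μM as the positive control. Insulin secretion is expressed relative to untreated control cells. The procedure follows an earlier report. Each experiment was performed three times, and significance was taken at p < 0.01.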

## CC(C)=CCCC1(C)C=Cc2c(c(C)cc3c2[nH]c2cc(OC4(C(C)C)CC=C(C)CC4)ccc23)O1 (centres undefined)
[1]
  Activity: Non-Toxic
[2]
  fold change (FC): 1.9 - 3.1

## CC1=C[C@@H](c2c(O)ccc3c2[nH]c2c4c(c(C)cc23)OC(C)(C)C=C4)[C@H](C(C)C)CC1
[1]
  Activity: Non-Toxic
[2]
  fold change (FC): 1.9 - 3.1

## COc1cc2c([nH]c3c4c(c(C)cc32)OC(C)(C)C=C4)c([C@@]2(C)CC[C@@]3(C(C)C)C[C@H]32)c1O
[1]
  Activity: Non-Toxic
[2]
  fold change (FC): 1.9 - 3.1

## Cc1cc2c([nH]c3c([C@@]4(C)CC[C@@]5(C(C)C)C[C@H]54)c(O)ccc32)c2c1OC(C)(C)C=C2
[1]
  Activity: Non-Toxic
[2]
  fold change (FC): 1.9 - 3.1

## COc1cc2c([nH]c3c4c(c(C)cc32)OC(C)(C)C=C4)c([C@@H]2C=C(C)CC[C@H]2C(C)C)c1O
[1]
  Activity: Non-Toxic
[2]
  fold change (FC): 1.9 - 3.1

## CC(C)=CCC[C@]1(C)C=Cc2c(c(C)cc3c2[nH]c2c([C@@H]4C=C(C)CC[C@H]4C(C)C)c(O)ccc23)O1
[1]
  Activity: Non-Toxic
[2]
  fold change (FC): 1.9 - 3.1

## CC1=CCC(Oc2ccc3c(c2)[nH]c2c4c(c(C)cc23)OC(C)(C)C=C4)(C(C)C)CC1 (centres undefined)
[1]
  Activity: Non-Toxic
[2]
  fold change (FC): 1.9 - 3.1

## Cc1cc2c([nH]c3c([C@]4(C)CC[C@@]5(C(C)C)C[C@H]54)c(O)ccc32)c2c1OC(C)(C)C=C2
[1]
  Activity: Non-Toxic
[2]
  fold change (FC): 1.9 - 3.1

## COc1cc2c(cc1OC1(C(C)C)CC=C(C)CC1)[nH]c1c3c(c(C)cc12)OC(C)(C)C=C3 (centres undefined)
[1]
  Activity: Non-Toxic
[2]
  fold change (FC): 1.9 - 3.1

## COc1cc2c(cc1OC(C)(C)[C@@H]1CC=C(C)CC1)[nH]c1c3c(c(C)cc12)OC(C)(C)C=C3
[1]
  Activity: Non-Toxic
[2]
  fold change (FC): 1.9 - 3.1

## COc1cc2c([nH]c3c4c(c(C)cc32)OC(C)(C)C=C4)c([C@]2(C)CC[C@@]3(C(C)C)C[C@H]32)c1O
[1]
  Activity: Non-Toxic
[2]
  fold change (FC): 1.9 - 3.1

## CC(C)=CCC[C@]1(C)C=Cc2c(c(C)cc3c2[nH]c2c([C@@]4(C)CC[C@@]5(C(C)C)C[C@H]54)c(O)ccc23)O1
[1]
  Activity: Non-Toxic
[2]
  fold change (FC): 1.9 - 3.1
